Calls of active or inactive are those of the source. No cut-off for these calls is given here.
Assays:
[1] = Cytotoxicity against human H116 cells by disk diffusion assay; assay type: cell-based
Saccharomyces cerevisiae [2] = test: Inhibition of Saccharomyces cerevisiae top1delta by yeast halo assay; assay type: functional, organism-based
In short: (§1)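 Diploid S. cerevisiae BY4743 (top1∆ or wild type) from overnight culture seeded into YPD-H agar (YPD buffered with 25 mM HEPES, pH 7) and cooled 30 min. DMSO stocks were pin-transferred at 200 nL into the agar. Plates read by absorbance at 544 nm, growth-inhibition halo diameter measured, and top1∆ growth compared with wild type.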

Saccharomyces cerevisiae [3] = test: Inhibition of wild type Saccharomyces cerevisiae by yeast halo assay; assay type: functional, organism-based; in short: as §1
Saccharomyces cerevisiae [4] = test: Inhibition of Saccharomyces cerevisiae top1delta in liquid culture; assay type: functional
In short: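 Diploid S. cerevisiae BY4743 top1∆ and wild type grown in 100 µL liquid cultures with six 2-fold dilutions of compound alongside DMSO controls. Absorbance at 544 nm read every 30 min. Doubling time computed at each concentration and compared with the DMSO doubling time; LC50 derived.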

[5] = Cytotoxicity against human H116 cells by clonogenic assay after 2 hrs; assay type: cell-based; details: h116, 2 h
In short: (§2)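 Clonogenic survival of human colon H-116 cells over a range of concentrations, exposed for 2, 24 or 168 h (168 h being continuous over the 7-day incubation). Value reported as the concentration giving 10% surviving fraction (S10), read from the concentration-response curve.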

[6] = Cytotoxicity against human H116 cells by clonogenic assay after 24 hrs; assay type: cell-based; details: h116, 24 h; in short: as §2
[7] = Cytotoxicity against human H116 cells by clonogenic assay after 168 hrs; assay type: cell-based; details: h116, 168 h; in short: as §2
[8] = Induction of Top2-mediated catenation of DNA; assay type: functional

SMILES	Activity [1]	Activity (Saccharomyces cerevisiae [2])	Activity (Saccharomyces cerevisiae [3])	LC50 (Saccharomyces cerevisiae [4])	Activity [5]	Activity [6]	Activity [7]	Activity [8]
CCC/C=C/CCCCCCCCCCCC[C@]1(C)OC(=O)[C@@H](CO)[C@@H]1O [AMPHIASTERIN B2]	Not Active	inactive	inactive	–	–	–	–	–
O=C1CCNC2=C1C(=O)c1[nH]cc3c1c2nc1ccccc13 [PLAKINIDINE E]	Not Active	Toxic	Non-toxic	33 µM	–	–	–	–
CCC/C=C/CCCCCCCCCC[C@]1(C)OC(=O)[C@@H](CO)[C@@H]1O [AMPHIASTERIN B1]	Not Active	inactive	inactive	–	–	–	–	–
CNc1c2c(c3nc4ccccc4c4c3c1N=C4)NCCC2=O [PLAKINIDINE A]	Active	inactive	inactive	–	20 µg/mL	1.5 µg/mL	150 ng/mL	–
Cn1ccc2c(c1=O)C(=O)c1nccc3c1c-2nc1ccccc13	–	–	–	–	–	–	–	Active
